Active and inactive are the calls of the source.
Tests used:
[1] = target: Replicase polyprotein 1ab (Severe acute respiratory syndrome coronavirus 2) (UniProt P0DTD1); assay: Inhibition of SARS-COV2 main protease mediated cytotoxicity against human A549 cells transfected with pCMV3-2019-nCoV-3CLpro plasmid assessed as increase in cell number at 5 uM measured at 48 hrs by Nucblue dye based microscopic analysis
How it was run: (§1)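 HepG2 or A549 cells (3×10^5) were lipofected 16 h after seeding with 3 µg pCMV3-2019-nCoV-3CLpro in serum-free DMEM for 8 h, then grown in complete medium for 12 h. Cells were trypsinised and 1×10^4 replated with hygromycin B (200 µg) plus compound or E64 (5 µM) for 48 h. NucBlue (Hoechst 33342) was added for 30 min at 37 °C, then imaging and hemocytometer counts against nontransfected cells.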

[2] = target: Replicase polyprotein 1ab (Severe acute respiratory syndrome coronavirus 2) (UniProt P0DTD1); assay: Binding affinity to recombinant SARS-COV2 main protease expressed in Escherichia coli Rosetta cells at 2 uM measured after 16 hrs by LC-MSMS analysis based equilibrium dialysis method
How it was run: (§2)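 Purified His-GST-tagged MPro expressed in E. coli Rosetta and released with HRV3C protease. MPro (30 µg) in 50 mM potassium phosphate pH 7.5 with 2 µM compound was dialysed against the same solution without protein (3.5 kDa cutoff) for 16 h at room temperature. Drug in the dialysate was quantified by LC-MS or LC-MS/MS against a no-protein control. The dialyser contents were then denatured and drug re-measured.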

[3] = target: Replicase polyprotein 1ab (Severe acute respiratory syndrome coronavirus 2) (UniProt P0DTD1); assay: Inhibition of SARS-COV2 main protease mediated cytotoxicity against human A549 cells transfected with pCMV3-2019-nCoV-3CLpro plasmid assessed as GSH level measured at 48 hrs in presence of buthionine sulfoximine by Nucblue dye based microscopic analysis; assay type: cell-based
[4] = target: Replicase polyprotein 1ab (Severe acute respiratory syndrome coronavirus 2) (UniProt P0DTD1); assay: Inhibition of SARS-COV2 main protease mediated cytotoxicity against human A549 cells transfected with pCMV3-2019-nCoV-3CLpro plasmid assessed as increase in cell number measured at 48 hrs in presence of buthionine sulfoximine by Nucblue dye based microscopic analysis
How it was run: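 Transfected A549 cells were pretreated with 500 µM buthionine sulfoximine. At 20 h post-transfection, compound or E64 (5 µM) was added with 1 mM BSO. After 48 h, cells were stained with NucBlue (Hoechst 33342), imaged and counted, with nontransfected cells handled identically.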

[5] = target: T1, Replicase polyprotein 1ab (Severe acute respiratory syndrome coronavirus 2, UniProt P0DTD1); assay: Inhibition of recombinant SARS-COV2 main protease expressed in Escherichia coli Rosetta cells using DABCYL-KTSAVLQSGFRKME-EDANS as substrate pre-incubated for 60 mins followed by substarte addition by FRET-based assay
How it was run: (§3)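 FRET assay with purified E. coli-expressed MPro (0.5 µM) in 50 mM Tris pH 7.4 with 2 µM EDTA and no DTT. MPro was preincubated 60 min at 37 °C with a range of inhibitor concentrations, with 5 mM GSH added for line 12. IC50 came from initial rates.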

[6] = target: Replicase polyprotein 1ab (Severe acute respiratory syndrome coronavirus 2) (UniProt P0DTD1); assay: Inhibition of SARS-COV2 main protease mediated cytotoxicity against human HepG2 cells transfected with pCMV3-2019-nCoV-3CLpro plasmid assessed as increase in cell number at 5 uM measured at 48 hrs by Nucblue dye based microscopic analysis; how it was run: as §1
[7] = target: Replicase polyprotein 1ab (Severe acute respiratory syndrome coronavirus 2) (UniProt P0DTD1); assay: Inhibition of SARS-COV2 main protease mediated cytotoxicity against human A549 cells transfected with pCMV3-2019-nCoV-3CLpro plasmid assessed as increase in cell number and measured at 48 hrs by calcien AM staining based microscopic analysis
How it was run: (§4)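 3-D organoid-like culture: pCMV3-2019-nCoV-3CLpro-transfected or nontransfected HepG2 or A549 cells (3000 cells/µL) were mixed 1:1 with growth factor-reduced Matrigel, with drug-containing medium added at the same time. Viable cells were imaged after calcein AM staining. Organoids were then melted on ice, pelleted, trypsinised and counted by hemocytometer.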

[8] = target: Replicase polyprotein 1ab (Severe acute respiratory syndrome coronavirus 2) (UniProt P0DTD1); assay: Inhibition of SARS-COV2 main protease mediated cytotoxicity against human HepG2 cells transfected with pCMV3-2019-nCoV-3CLpro plasmid assessed as increase in cell number and measured at 48 hrs by calcien AM staining based microscopic analysis; how it was run: as §4
[9] = target: Replicase polyprotein 1ab (Severe acute respiratory syndrome coronavirus 2) (UniProt P0DTD1); assay: Binding affinity to recombinant SARS-COV2 main protease expressed in Escherichia coli Rosetta cells at 2 uM measured after 16 hrs by LC-MS analysis based equilibrium dialysis method; how it was run: as §2
[10] = target: T1, Replicase polyprotein 1ab; assay: Inhibition of recombinant SARS-COV2 main protease expressed in Escherichia coli Rosetta cells using DABCYL-KTSAVLQSGFRKME-EDANS as substrate pre-incubated for 60 mins followed by substarte addition measured at 30 min in presence of GSH by FRET-based assay; how it was run: as §3
[11] = target: Replicase polyprotein 1ab (Severe acute respiratory syndrome coronavirus 2) (UniProt P0DTD1); assay: Inhibition of recombinant SARS-COV2 main protease expressed in Escherichia coli Rosetta cells at 5 uM using DABCYL-KTSAVLQSGFRKME-EDANS as substrate pre-incubated for 60 mins followed by substarte addition measured at 5 min by FRET-based assay relative to control
How it was run: (§5)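 Time-course variant of the FRET assay: fixed inhibitor concentration with preincubation times varied (5–120 min, 37 °C) in 50 mM Tris pH 7.4 with 2 µM EDTA. Conditions were 0.5 µM MPro with 5 µM inhibitor, or 0.25 µM MPro with 0.5 µM inhibitor.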

[12] = target: Replicase polyprotein 1ab (Severe acute respiratory syndrome coronavirus 2) (UniProt P0DTD1); assay: Inhibition of recombinant SARS-COV2 main protease expressed in Escherichia coli Rosetta cells at 0.5 uM using DABCYL-KTSAVLQSGFRKME-EDANS as substrate pre-incubated for 60 mins followed by substarte addition and measured at 30 min by FRET-based assay relative to control; how it was run: as §5

SMILES | inhibition [1] | Activity [2] | inhibition [3] | inhibition [4] | IC50 [5] [nM] | inhibition [6] | inhibition [7] | inhibition [8] | Activity [9] | IC50 [10] [nM] | inhibition [11] [%] | inhibition [12] [%]
CC1=C(C)C(=O)O[C@@H]([C@@H](C)[C@@]2(O)CC[C@H]3[C@@H]4[C@@H]5O[C@@H]5[C@@]5(O)CC=CC(=O)[C@]5(C)[C@H]4CC[C@@]32C)C1 [WITHANONE] | Active | Active | Active | Active | 1800 | Active | Active | Active |  |  |  | 
CC(C)C[C@H](NC(=O)[C@H]1O[C@@H]1C(=O)O)C(=O)NCCCCN=C(N)N | Active |  |  | Active |  | Active |  |  |  |  |  | 
CC1=C(CO)C(=O)O[C@@H]([C@@H](C)[C@H]2CC[C@H]3[C@@H]4C[C@H]5O[C@]56[C@@H](O)C=CC(=O)[C@]6(C)[C@H]4CC[C@]23C)C1 [WITHAFERIN A] | Active |  | Active | Active | 540 | Active | Active | Active | Active | 630 | 100 | 80

From ChEMBL document CHEMBL5137122, “The Natural Products Withaferin A and Withanone from the Medicinal Herb Withania somnifera Are Covalent Inhibitors of the SARS-CoV-2 Main Protease” (J Nat Prod, 2022)
